In ChEMBL document CHEMBL3600342, “Fragment-Based Drug Discovery Targeting Inhibitor of Apoptosis Proteins: Discovery of a Non-Alanine Lead Series with Dual Activity Against cIAP1 and XIAP” (J Med Chem, 2015):
One block for each compound: values may come before it. Active and inactive are the calls of the source. No cut-off for these calls is given here.

Columns and labels:
[1] = biological target: T1, E3 ubiquitin-protein ligase XIAP (Homo sapiens, UniProt P98170); assay: Antagonist activity at XIAP-BIR3 domain (unknown origin) assessed as inhibition of interaction with SMAC at 155 uM by fluorescence polarization assay relative to control
T1 sequence (P98170 whole entry, the tested form may be a part): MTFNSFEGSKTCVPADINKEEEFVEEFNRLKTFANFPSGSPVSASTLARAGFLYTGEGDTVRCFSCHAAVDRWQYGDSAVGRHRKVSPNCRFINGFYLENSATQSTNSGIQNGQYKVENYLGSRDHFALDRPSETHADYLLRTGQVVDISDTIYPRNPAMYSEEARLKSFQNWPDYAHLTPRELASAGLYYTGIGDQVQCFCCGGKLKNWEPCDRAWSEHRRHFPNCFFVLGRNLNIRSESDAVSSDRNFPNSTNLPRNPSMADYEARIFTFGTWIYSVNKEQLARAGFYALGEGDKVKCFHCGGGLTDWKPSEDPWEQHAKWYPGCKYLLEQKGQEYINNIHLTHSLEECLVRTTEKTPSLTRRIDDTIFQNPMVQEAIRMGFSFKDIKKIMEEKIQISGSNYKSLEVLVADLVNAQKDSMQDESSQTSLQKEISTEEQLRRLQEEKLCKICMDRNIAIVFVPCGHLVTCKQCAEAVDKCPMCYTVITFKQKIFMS

[2] = biological target: T1, E3 ubiquitin-protein ligase XIAP; assay: Antagonist activity at XIAP-BIR3 domain (unknown origin) assessed as inhibition of interaction with SMAC at 5 mM by fluorescence polarization assay relative to control
Method in brief: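 Competitive FP binding of a SMAC-derived fluorescent tracer, AbuRPFK(5&6FAM)-amide (5 nM), to XIAP-BIR3 (20 nM). Compound was tested at 5 mM and equilibrated at room temperature. Polarization was read at ex 485/em 538 nm and reported as percent inhibition, mean of at least two runs.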

[3] = biological target: Baculoviral IAP repeat-containing protein 2 (Homo sapiens) (UniProt Q13490); assay: Antagonist activity at cIAP1-BIR3 domain (unknown origin) assessed as inhibition of interaction with SMAC at 5 mM by fluorescence polarization assay relative to control
Sequence of Baculoviral IAP repeat-containing protein 2 (Homo sapiens) (Q13490 whole entry, the tested form may be a part): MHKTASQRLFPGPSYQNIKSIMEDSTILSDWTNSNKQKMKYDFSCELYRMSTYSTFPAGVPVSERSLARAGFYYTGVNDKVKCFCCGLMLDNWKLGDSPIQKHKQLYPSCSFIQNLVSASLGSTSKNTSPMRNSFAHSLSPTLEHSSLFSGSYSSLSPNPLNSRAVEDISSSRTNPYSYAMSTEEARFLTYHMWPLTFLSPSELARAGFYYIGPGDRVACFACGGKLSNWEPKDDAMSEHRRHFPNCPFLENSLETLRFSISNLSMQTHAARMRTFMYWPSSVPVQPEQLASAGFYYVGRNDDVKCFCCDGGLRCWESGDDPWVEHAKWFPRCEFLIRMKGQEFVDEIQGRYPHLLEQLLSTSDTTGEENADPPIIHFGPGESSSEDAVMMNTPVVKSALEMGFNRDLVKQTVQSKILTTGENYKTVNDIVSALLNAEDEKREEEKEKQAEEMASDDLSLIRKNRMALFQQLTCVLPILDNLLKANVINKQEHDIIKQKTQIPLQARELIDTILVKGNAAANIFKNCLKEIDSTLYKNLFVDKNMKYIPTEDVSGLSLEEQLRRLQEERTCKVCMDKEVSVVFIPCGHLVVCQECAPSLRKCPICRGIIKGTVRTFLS
Method in brief: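 Competitive FP assay: cIAP1-BIR3 (4 nM) with a 2 nM SMAC-derived FAM peptide tracer, AbuRPFK(5&6FAM)-amide. Compound was tested at 5 mM. Polarization was read at ex 485/em 538 nm and expressed as percent inhibition, mean of at least two runs.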

[4] = biological target: T1, E3 ubiquitin-protein ligase XIAP; assay: Antagonist activity at XIAP-BIR3 domain (unknown origin) assessed as inhibition of interaction with SMAC at 1 mM by fluorescence polarization assay relative to control
[5] = biological target: T1, E3 ubiquitin-protein ligase XIAP; assay: Antagonist activity at XIAP-BIR3 domain (unknown origin) assessed as inhibition of interaction with SMAC at 1000 uM by fluorescence polarization assay relative to control
[6] = biological target: T1, E3 ubiquitin-protein ligase XIAP; assay: Antagonist activity at XIAP-BIR3 domain (unknown origin) assessed as inhibition of interaction with SMAC at 495 uM by fluorescence polarization assay relative to control
[7] = test system: Mus musculus; assay: Reduction of XIAP level in human MDA-MB-231 cells xenografted in Balb/c SCID mouse at 100 mg/kg, ip measured after 1 to 24 hrs by Western blot analysis; assay type: functional, organism-based
Method in brief: (§1)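 Male Balb/c scid mice bearing MDA-MB-231 tumors received a single 100 mg/kg i.p. dose in 10% DMSO/90% saline (freebase equivalent). Tumors were harvested at 1, 6 and 24 h and snap frozen. Lysates were ground under liquid nitrogen in Triton lysis buffer with NaF/Na3VO4, and equal protein was run on SDS-PAGE. Blots were probed for cIAP1, XIAP, cleaved PARP and cleaved caspase-3, with infrared detection; comparison against vehicle-dosed tumors.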

[8] = test system: Mus musculus; assay: Toxicity in Balb/c SCID mouse xenografted with human MDA-MB-231 cells assessed as effect on body weight at 100 mg/kg, ip bid measured everyday during compound dosing; conditions: in vivo
[9] = test system: Mus musculus; assay: Reduction of cIAP1 level in human MDA-MB-231 cells xenografted in Balb/c SCID mouse at 100 mg/kg, ip measured after 1 to 6 hrs by Western blot analysis relative to vehicle-treated control; assay type: functional, organism-based; method in brief: as §1
[10] = test system: MDA-MB-231; assay: Antitumor activity against human MDA-MB-231 cells xenografted in Balb/c SCID mouse assessed as tumor growth inhibition at 100 mg/kg, ip bid measured every 3 days
[11] = test system: Mus musculus; assay: Reduction of cIAP1 level in human MDA-MB-231 cells xenografted in Balb/c SCID mouse at 100 mg/kg, ip measured after 24 hrs by Western blot analysis; assay type: functional, organism-based; method in brief: as §1
[12] = test system: EVSA-T; assay: cells; conditions: Homo sapiens, 72 h
[13] = test system: Mus musculus; assay: Reduction of cIAP1 level in human MDA-MB-231 cells xenografted in Balb/c SCID mouse at 100 mg/kg, ip measured after 1 hr by MSD plate-based method relative to vehicle-treated control; assay type: functional, organism-based
[14] = test system: MDA-MB-231; assay: cells; conditions: Homo sapiens, MDA-MB-231, 72 h
[15] = test system: Mus musculus; assay: Increase in cleaved caspase-3 level in human MDA-MB-231 cells xenografted in Balb/c SCID mouse at 100 mg/kg, ip measured after 1 to 24 hrs by Western blot analysis; assay type: functional, organism-based; method in brief: as §1
[16] = test system: Mus musculus; assay: Increase in cleaved PARP level in human MDA-MB-231 cells xenografted in Balb/c SCID mouse at 100 mg/kg, ip measured after 1 to 24 hrs by Western blot analysis; assay type: functional, organism-based; method in brief: as §1
[17] = test system: HCT-116; assay: cells; conditions: Homo sapiens, HCT-116, 72 h
[18] = biological target: T1, E3 ubiquitin-protein ligase XIAP; conditions: 0.05 uM
[19] = test system: MDA-MB-231; assay: Antitumor activity against human MDA-MB-231 cells xenografted in Balb/c SCID mouse assessed as tumor growth inhibition at 100 mg/kg, po qd measured every 3 days; assay type: functional, organism-based
Method in brief: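 Balb/c scid mice were inoculated s.c. with 5 x 10^6 MDA-MB-231 cells and dosing began when group (n=8) mean tumor volume reached 100 mm³. Arms: 100 mg/kg i.p. b.i.d., 100 mg/kg p.o. q.d., or vehicle. Tumor volume (length x width x width x 0.5) measured every 3 days; body weight recorded daily.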

[20] = biological target: T1, E3 ubiquitin-protein ligase XIAP; assay: Antagonist activity at full-length FLAG-tagged XIAP (unknown origin) transfected in HEK293 cells assessed as inhibition of interaction with caspase 9 after 2 hrs by immunoprecipitation assay; assay type: cell-based
[21] = biological target: Baculoviral IAP repeat-containing protein 2 (Homo sapiens) (UniProt Q13490); assay: Antagonist activity at cIAP1-BIR3 domain (unknown origin) assessed as inhibition of interaction with SMAC at 0.01 uM by fluorescence polarization assay relative to control

- inhibition [6]: 52%
Structure (SMILES): C[C@@H]1CN(CC(=O)N2CCc3ccccc32)CCN1

- EC50 [12]: 100 nM
- EC50 [14]: 590 nM
- EC50 [17]: > 10000 nM
Structure (SMILES): COC[C@H]1CN[C@H](C)CN1CC(=O)N1CC(C)(C)c2cnc(Cc3ccccc3)cc21
- Activity [7]: inactive
- Activity [8]: Non-toxic
- Activity [9]: Active
- TGI [10]: Active
- Activity [11]: inactive
- Activity [13]: Active
- Activity [15]: Active
- Activity [16]: Active

- inhibition [18]: 70%
- EC50 [20]: 34 nM
- inhibition [21]: 98%
- EC50 [12]: 2.1 nM
- EC50 [14]: 19 nM
- EC50 [17]: > 10000 nM
Structure (SMILES): CN[C@@H](C)C(=O)N[C@H]1CN(C(=O)CC(C)C)CC[C@H]2CC[C@@H](C(=O)NC(c3ccccc3)c3ccccc3)N2C1=O [XEVINAPANT]
- TGI [19]: Active

Continued, compound first:

Structure (SMILES): COc1ccc2c(c1)N(C(=O)CN1CCN[C@H](C)C1)CC2
- inhibition [1]: 49%

Structure (SMILES): O=C(CN1CCNCC1)N1CCCCC1
- inhibition [2]: 38%
- inhibition [3]: 16%

Structure (SMILES): Brc1cnn(C2CCNCC2)c1
- inhibition [2]: 33%
- inhibition [3]: 55%

Structure (SMILES): C[C@@H]1CN(CC(=O)N2CCc3ccc(N)cc32)CCN1
- inhibition [4]: 56%
- inhibition [5]: 56%
